Results on 27 compounds are retold here after ChEMBL document CHEMBL4145630, “Development of Highly Potent and Selective Steroidal Inhibitors and Degraders of CDK8” (ACS Med Chem Lett, 2018).

Assay [1] concerns the target T1, Cyclin-dependent kinase 8 (Homo sapiens, UniProt P49336). Kind of assay: Inhibition of CDK8 (unknown origin).
The target in assay [2] is T2, Protein cereblon/Cyclin-dependent kinase 8 (Homo sapiens) (UniProt P49336+Q96SW2). Kind of assay: Induction of CRBN-mediated CDK8 degradation in human Jurkat cells at 0.1 to 1 uM measured after 6 to 24 hrs by immunoblot analysis. It is filed as cell-based. In a few lines: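 Jurkat cells were treated with compound at 0.1 or 1 μM. Lysates were collected at 6 and 24 h, and CDK8 protein levels were assessed by immunoblot.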
T2 sequence (P49336 whole entry, looked up): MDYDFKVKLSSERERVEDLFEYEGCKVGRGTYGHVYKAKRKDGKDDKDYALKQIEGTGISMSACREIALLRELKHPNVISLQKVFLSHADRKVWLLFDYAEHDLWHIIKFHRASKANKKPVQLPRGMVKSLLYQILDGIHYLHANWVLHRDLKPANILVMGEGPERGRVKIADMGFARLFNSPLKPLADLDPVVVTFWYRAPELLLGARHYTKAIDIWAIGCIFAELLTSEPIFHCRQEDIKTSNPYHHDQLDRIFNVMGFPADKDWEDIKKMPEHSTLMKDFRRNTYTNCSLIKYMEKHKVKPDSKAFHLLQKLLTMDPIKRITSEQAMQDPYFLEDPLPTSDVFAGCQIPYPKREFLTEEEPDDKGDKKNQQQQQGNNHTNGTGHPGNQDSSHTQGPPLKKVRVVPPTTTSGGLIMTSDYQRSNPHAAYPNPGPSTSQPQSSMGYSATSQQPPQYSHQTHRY
T2 sequence (Q96SW2 whole entry, looked up): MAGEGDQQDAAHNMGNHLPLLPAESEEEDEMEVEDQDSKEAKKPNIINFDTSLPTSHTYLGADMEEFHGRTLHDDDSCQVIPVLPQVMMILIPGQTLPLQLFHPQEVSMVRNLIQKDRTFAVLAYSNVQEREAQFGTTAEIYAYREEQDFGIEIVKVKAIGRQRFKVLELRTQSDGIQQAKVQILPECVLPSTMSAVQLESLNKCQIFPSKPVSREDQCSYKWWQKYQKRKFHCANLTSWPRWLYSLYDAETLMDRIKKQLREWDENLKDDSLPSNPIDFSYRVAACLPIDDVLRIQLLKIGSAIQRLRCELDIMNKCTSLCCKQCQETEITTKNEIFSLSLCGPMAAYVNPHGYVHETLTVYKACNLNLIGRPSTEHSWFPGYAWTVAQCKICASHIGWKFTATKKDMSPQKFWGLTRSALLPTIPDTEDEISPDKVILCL

For assay [3], the target named is T2, Protein cereblon/Cyclin-dependent kinase 8 (Homo sapiens). Kind of assay: Induction of CRBN-mediated CDK8 degradation in human Jurkat cells up to 10 uM measured after 24 hrs by immunoblot analysis. It is filed as cell-based. The gist of the method: (§1)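 Jurkat cells incubated with increasing concentrations (up to 20 μM in the widest series) for 24 h; lysate CDK8 levels read by immunoblot.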
Background: In western blotting, separated proteins are transferred to a membrane and probed.

Assay [4] shares this target. The experiment in a line: Induction of CRBN-mediated CDK8 degradation in human Jurkat cells at 1 uM measured after 6 hrs in presence of proteasome inhibitor bortezomib by immunoblot analysis. It is filed as cell-based. In a few lines:
(§2)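 Rescue design: Jurkat cells pretreated with bortezomib (10 μM), MLN4924, lenalidomide in excess, or an excess of a CDK8-binding analogue unable to bind CRBN, then exposed to the degrader; CDK8 levels assessed by immunoblot.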

For assay [5] the target is unchanged. Kind of assay: Induction of CRBN-mediated CDK8 degradation in wild-type human MOLT4 cells at 5 uM measured after 24 hrs by immunoblot analysis. The gist of the method: (§3)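 Wild-type Molt4 cells and Molt4 cells with CRISPR/Cas9 deletion of CRBN were treated with increasing concentrations for 24 h; CDK8 in lysates detected by immunoblot.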
For assay [6] the target is unchanged. Kind of assay: Induction of CRBN-mediated CDK8 degradation in human Jurkat cells at 1 uM measured after 6 to 24 hrs by immunoblot analysis. It is filed as cell-based. In a few lines: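 Jurkat cells given 0.1 or 1 μM; lysates collected at 6 and 24 h and probed for CDK8 by immunoblot.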
Assay [7] has as its target Cyclin-dependent kinase 19 (Homo sapiens, UniProt Q9BWU1). Kind of assay: Induction of CDK19 degradation in human Jurkat cells up to 20 uM measured after 24 hrs by immunoblot analysis.
In assay [8] the target is T2, Protein cereblon/Cyclin-dependent kinase 8 (Homo sapiens). Kind of assay: Induction of CRBN-mediated CDK8 degradation in human Jurkat cells at 1 uM measured after 6 hrs in presence of neddylation inhibitor MLN4924 by immunoblot analysis. It is filed as cell-based. In a few lines: as §2
The target is the same in assay [9]. Kind of assay: Induction of CRBN-mediated CDK8 degradation in wild-type human Jurkat cells at 20 uM measured after 24 hrs by immunoblot analysis. It is filed as cell-based. The gist of the method:
as §1

The target of assay [10] is Protein cereblon/Cyclin-dependent kinase 19 (Homo sapiens) (UniProt Q9BWU1+Q96SW2). The experiment in a line: Induction of CRBN-mediated CDK19 degradation in wild-type human Jurkat cells up to 20 uM measured after 24 hrs by immunoblot analysis. It is filed as cell-based. The gist of the method:
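Jurkat cells treated for 24 h; CDK19 protein in cell lysates assessed by immunoblot.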

Another assay deals with Jurkat. The experiment in a line: Effect on CDK8 mRNA levels in human Jurkat cells at 1 uM after 24 hrs by qPCR analysis. It is filed as functional, cell-based. In a few lines: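 Jurkat cells exposed to 1 μM or vehicle for 24 h; Cdk8 mRNA quantified by qPCR with two separate Cdk8 primer sets, normalized to Actin.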
For assay [11], the target named is T1, Cyclin-dependent kinase 8. The experiment in a line: Induction of CDK8 degradation in human MOLT4 cells harboring CRBN deletion mutant at 0.1 to 5 uM measured after 24 hrs by immunoblot analysis. It is filed as cell-based. The gist of the method: as §3
For assay [12], the target named is T2, Protein cereblon/Cyclin-dependent kinase 8 (Homo sapiens). The experiment in a line: Induction of CRBN-mediated CDK8 degradation in wild-type human Jurkat cells at 1 to 10 uM measured after 24 hrs by immunoblot analysis. It is filed as cell-based. In a few lines:
as §1

The target is the same in assay [13]. Kind of assay: Induction of CRBN-mediated CDK8 degradation in human Jurkat cells at 1 uM measured after 6 hrs in presence of lenalidomide by immunoblot analysis. It is filed as cell-based. The gist of the method:
as §2

For assay [14] the target is unchanged. The experiment in a line: Induction of CRBN-mediated CDK8 degradation in human Jurkat cells at 1 uM measured after 6 hrs in presence of N-((3S,17S)-17-(isoquinolin-7-yl)-10,13-dimethylhexadecahydro-1H-cyclopenta[a]phenanthren-3-yl)-Nmethyl-1-((2-(1-methyl-2,6-dioxopiperidin-3-yl)-1,3-dioxoisoindolin-4-yl)amino)-3,6,9,12-tetraoxapentadecan-15-amide by immunoblot analysis. It is filed as cell-based. In a few lines:
as §2

The target is the same in assay [15]. The experiment in a line: Induction of CRBN-mediated CDK8 degradation in human Jurkat cells at 0.1 to 10 uM measured after 24 hrs by immunoblot analysis. It is filed as cell-based. In a few lines: as §1
Assay [16] deals with T1, Cyclin-dependent kinase 8. Kind of assay: Inhibition of CDK8 in human HepG2 cells assessed as reduction in IFNgamma-induced STAT1 phosphorylation at S727 measured after 18 hrs by Western blot analysis. It is filed as cell-based.

Activity calls are given as the source filed them. No cut-off for these calls is given here.

T1 sequence (P49336 whole entry): as the sequence (P49336 whole entry, looked up) above
Chain of Cyclin-dependent kinase 19 (Q9BWU1 whole entry): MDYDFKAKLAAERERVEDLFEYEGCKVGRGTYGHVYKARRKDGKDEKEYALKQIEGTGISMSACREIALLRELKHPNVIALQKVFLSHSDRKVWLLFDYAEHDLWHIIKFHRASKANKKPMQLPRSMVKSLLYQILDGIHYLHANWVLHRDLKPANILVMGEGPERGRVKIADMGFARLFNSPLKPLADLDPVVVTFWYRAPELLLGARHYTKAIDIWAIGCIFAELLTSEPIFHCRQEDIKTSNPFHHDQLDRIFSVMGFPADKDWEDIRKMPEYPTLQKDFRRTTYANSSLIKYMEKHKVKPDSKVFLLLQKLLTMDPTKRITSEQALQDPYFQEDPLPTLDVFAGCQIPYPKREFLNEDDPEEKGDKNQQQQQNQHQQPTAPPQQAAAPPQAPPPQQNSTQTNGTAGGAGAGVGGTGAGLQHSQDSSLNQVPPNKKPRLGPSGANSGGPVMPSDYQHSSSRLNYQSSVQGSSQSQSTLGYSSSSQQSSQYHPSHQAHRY
Chain of Protein cereblon/Cyclin-dependent kinase 19 (Homo sapiens) (Q96SW2 whole entry, looked up): as the sequence (Q96SW2 whole entry, looked up) above
Chain of Protein cereblon/Cyclin-dependent kinase 19 (Homo sapiens) (Q9BWU1 whole entry, looked up): as the sequence (Q9BWU1 whole entry) above

One may read the IC50 as the point on the concentration scale where inhibition reaches its midpoint. Read a low IC50 as greater potency. The compound `C[C@]12CC[C@H](O)CC1=CC[C@@H]1[C@@H]2CC[C@]2(C)C(c3ccc4cnccc4c3)=CC[C@@H]12` registered an IC50 in assay [1] of 8240 nM. In the case of `C[C@]12CC[C@H](O)CC1=CC[C@@H]1[C@@H]2CC[C@]2(C)C(c3ccc4cn[nH]c4c3)=CC[C@@H]12`, in assay [1], the IC50 was greater than 10000 nM.

In turn, `CN[C@H]1CC[C@@]2(C)[C@@H](CC[C@@H]3[C@@H]2CC[C@]2(C)[C@@H](c4ccc5ccncc5c4)CC[C@@H]32)C1` returned an IC50 in [1] of 1320 nM. On the same count and under the same terms, for `C[C@]12CC[C@H](O)CC1=CC[C@@H]1[C@@H]2CC[C@]2(C)C(c3ccc4[nH]ncc4c3)=CC[C@@H]12` the value was greater than 10000 nM. Consider `CN(CCCCCOCCOCCNc1cccc2c1C(=O)N(C1CCC(=O)NC1=O)C2=O)[C@H]1CC[C@@]2(C)[C@@H](CC[C@@H]3[C@@H]2CC[C@]2(C)[C@@H](c4ccc5ccncc5c4)CC[C@@H]32)C1` (stereo partly specified), for which the result in [2] was inactive. `C[C@]12CC[C@H](N3CCOCC3)C[C@@H]1CC[C@@H]1[C@@H]2CC[C@]2(C)[C@@H](c3ccc4ccncc4c3)CC[C@@H]12` had an IC50 in assay [1] of 120 nM. On the same count and under the same terms, for `C[C@]12CC[C@H]3[C@@H](CC=C4C[C@@H](O)CC[C@@]43C)[C@@H]1CC[C@@H]2c1ccc2[nH]ncc2c1` the value was greater than 10000 nM. Regarding `CN1C(=O)CCC(N2C(=O)c3cccc(NCCOCCOCCOCCOCCC(=O)N(C)[C@H]4CC[C@@]5(C)[C@@H](CC[C@@H]6[C@@H]5CC[C@]5(C)[C@@H](c7ccc8ccncc8c7)CC[C@@H]65)C4)c3C2=O)C1=O` (stereo partly specified), in [3], the outcome was inactive. Inhibition in assay [1] was half-maximal at 443 nM (IC50). `CC(=O)N(C)[C@H]1CC[C@@]2(C)[C@@H](CC[C@@H]3[C@@H]2CC[C@]2(C)[C@@H](c4ccc5ccncc5c4)CC[C@@H]32)C1` gave an IC50 in assay [1] of 34 nM.

As for `CN(C(=O)CCOCCOCCOCCOCCNc1cccc2c1C(=O)N(C1CCC(=O)NC1=O)C2=O)[C@H]1CC[C@@]2(C)[C@@H](CC[C@@H]3[C@@H]2CC[C@]2(C)[C@@H](c4ccc5ccncc5c4)CC[C@@H]32)C1` (stereo partly specified), the outcome (in assay [4]; in [7]; in [8]; in assay [9]; in [10]; in the assay on Jurkat) was inactive. For the same compound, the outcome in assay [11], in [13] and in [14] was inactive. The result in assay [5], in [6] and in assay [12] was Active. The IC50 in assay [1] turned out to be 159 nM. For `C[C@]12CC[C@H](n3ccnn3)C[C@@H]1CC[C@@H]1[C@@H]2CC[C@]2(C)[C@@H](c3ccc4ccncc4c3)CC[C@@H]12`, 24 nM corresponded to half-maximal inhibition in assay [1] (IC50). As to `CN(C(=O)CCOCCOCCNc1cccc2c1C(=O)N(C1CCC(=O)NC1=O)C2=O)[C@H]1CC[C@@]2(C)[C@@H](CC[C@@H]3[C@@H]2CC[C@]2(C)[C@@H](c4ccc5ccncc5c4)CC[C@@H]32)C1` (stereo partly specified), in assay [15], the result was inactive. In [1], this compound displayed an IC50 of 192 nM. For `C[C@]12CC[C@H](O)CC1=CC[C@@H]1[C@@H]2CC[C@]2(C)C(c3ccc4ccncc4c3)=CC[C@@H]12`, the IC50 in assay [1] stood at 164 nM.

As to `C[C@]12CC[C@H](O)CC1=CC[C@@H]1[C@@H]2CC[C@]2(C)C(c3ccc4nc(N)ncc4c3)=CC[C@@H]12`, it took 2300 nM to reach half-maximal inhibition in [1] (IC50). On the same count and under the same terms, the same measure for `C[C@]12CC[C@H]3[C@@H](CC=C4C[C@@H](O)CC[C@@]43C)[C@@H]1CC[C@@H]2c1ccc2cn[nH]c2c1`: greater than 10000 nM; for `C[C@]12CC[C@H](O)C[C@@H]1CC[C@@H]1[C@@H]2CC[C@]2(C)[C@@H](c3ccc4ccncc4c3)CC[C@@H]12`: 208 nM.

In turn, `C[C@]12CC[C@H](O)CC1=CC[C@@H]1[C@@H]2CC[C@]2(C)C(c3ccc4cnncc4c3)=CC[C@@H]12` displayed an IC50 in assay [1] greater than 10000 nM.

Compound `C[C@]12CC[C@H](O)CC1=CC[C@@H]1[C@@H]2CC[C@]2(C)C(c3ccc4c(N)n[nH]c4c3)=CC[C@@H]12` displayed an IC50 in [1] of 1520 nM. Still for that read-out and setting: the same measure for `C[C@]12CC[C@H]3[C@@H](CC=C4C[C@@H](O)CC[C@@]43C)[C@@H]1CC[C@@H]2c1ccc2c(N)n[nH]c2c1`: 682 nM. Same read-out and setting: the same measure for `C[C@]12CC[C@H]3[C@@H](CC=C4C[C@@H](O)CC[C@@]43C)[C@@H]1CC[C@@H]2c1ccc2cnncc2c1`: greater than 10000 nM.

For the compound `C[C@]12CC[C@H](O)C[C@@H]1CC[C@@H]1[C@@H]2CC[C@]2(C)C(c3ccc4ccncc4c3)=CC[C@@H]12`, in [1], the IC50 worked out at 1010 nM. Same read-out and setting: the same measure for `CN(C)[C@@H]1CC[C@@]2(C)[C@@H](CC[C@@H]3[C@@H]2CC[C@]2(C)[C@@H](c4ccc5ccncc5c4)CC[C@@H]32)C1`: 64 nM; for `C[C@]12CC[C@H]3[C@@H](CC=C4C[C@@H](O)CC[C@@]43C)[C@@H]1CC[C@@H]2c1ccc2cnccc2c1`: 6000 nM; for `CN(C)[C@H]1CC[C@@]2(C)[C@@H](CC[C@@H]3[C@@H]2CC[C@]2(C)[C@@H](c4ccc5ccncc5c4)CC[C@@H]32)C1`: 24 nM.

For `CN(C)[C@H]1C[C@@]23CC[C@@]4(O2)C(=CC[C@]2(C)C(c5ccc6ccncc6c5)=CCC24)C=C3[C@@H](O)[C@@H]1O` (stereo partly specified), the inhibition entry in [16] is “Dose-dependent effect”. As for `C[C@]12CC[C@H]3[C@@H](CC=C4C[C@@H](O)CC[C@@]43C)[C@@H]1CC[C@@H]2c1ccc2nc(N)ncc2c1`, the IC50 in [1] amounted to 108 nM. Still for that read-out and setting: for `C[C@]12CC[C@H]3[C@@H](CC=C4C[C@@H](O)CC[C@@]43C)[C@@H]1CC[C@@H]2c1ccc2ccncc2c1` the value was 48 nM.
